Data set [1] relates to MCF7. Description: Induction of apoptosis in human MCF7 cells assessed as necrotic cells at IC50 concentration after 24 hrs using V-FITC and propidium iodide staining by flow cytometry (reference value: 9.55 +/- 0.21 %). It is filed as functional. (In flow cytometry, cells or beads pass a laser one at a time.)
The nature of data set [2]: Therapeutic index, ratio of IC50 for human MCF10A cells to IC50 for human MDA-MB-231 cells expressing high level of p53. It is filed as cell-based. To be noted: MCF10A cells versus MDA-MB-231 cells (high level of p53), read-out: Ratio IC50. The method, boiled down:
(§1)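 Ratio of IC50 in non-tumour MCF-10A to IC50 in the tumour line, both from the SRB growth assay described for cytotoxicity.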

Data set [3] deals with MCF7. Description: Cell cycle arrest in human MCF7 cells assessed as accumulation at S phase after 48 hrs using propidium iodide staining by flow cytometry (reference value: 8.55 +/- 0.40 %). It is filed as functional.
Data set [4] deals with MCF7. Description: Cytotoxicity against human MCF7 cells expressing wild type p53 and ras mutant […]. Type of data set: functional, cell-based.
Data set [5] in a line: Cell cycle arrest in human MCF10A cells assessed as accumulation at G0/G1 phase after 48 hrs using propidium iodide staining by flow cytometry (reference value: 65.70 +/- 1.14 %). It is filed as ADME, cell-based. The note with it: mcf-10a.
In data set [6] the test system is MDA-MB-231. The data set is described as follows: Cell cycle arrest in human MDA-MB-231 cells assessed as accumulation at G2/M phase after 48 hrs using propidium iodide staining by flow cytometry (reference value: 31.59 +/- 0.03 %). Type of data set: functional.
In data set [7] the test system is MDA-MB-231. The data set is described as follows: Cytotoxicity against human MDA-MB-231 cells expressing high level of p53 […]. Type of data set: functional, cell-based.
Data set [8] can be described thus: Therapeutic index, ratio of IC50 for human MCF10A cells to IC50 for human MCF7 cells expressing wild type p53 and ras mutant. Type of data set: cell-based. To be noted: MCF10A cells versus MCF7 cells (wild type p53, ras mutant), read-out: Ratio IC50. The method, boiled down: as §1
Data set [9] concerns MCF7. Description: Induction of apoptosis in human MCF7 cells assessed as necrotic cells at IC50 concentration after 48 hrs using V-FITC and propidium iodide staining by flow cytometry (reference value: 12.61 +/- 7.50 %). Type of data set: functional.
Data set [10] is described as follows: Cell cycle arrest in human MCF10A cells assessed as accumulation at G2/M phase after 48 hrs using propidium iodide staining by flow cytometry (reference value: 12.55 +/- 0.68 %). It is filed as ADME, cell-based. To be noted: mcf-10a.
Data set [11] relates to MCF7. Description: Induction of apoptosis in human MCF7 cells assessed as late apoptotic cells at IC50 concentration after 24 hrs using V-FITC and propidium iodide staining by flow cytometry (reference value: 0.03 +/- 0.01 %). It is filed as functional.
The test system of data set [12] is MCF7. Description: Cell cycle arrest in human MCF7 cells assessed as accumulation at G2/M phase after 48 hrs using propidium iodide staining by flow cytometry (reference value: 1.57 +/- 2.12 %). It is filed as functional.
Data set [13] in a line: Cell cycle arrest in human MCF10A cells assessed as accumulation at S phase after 48 hrs using propidium iodide staining by flow cytometry (reference value: 21.78 +/- 0.46 %). Type of data set: ADME, cell-based. The note with it: mcf-10a.
For data set [14], the system named is MCF7. The data set is described as follows: Induction of apoptosis in human MCF7 cells assessed as viable cells at IC50 concentration after 48 hrs using V-FITC and propidium iodide staining by flow cytometry (reference value: 86.26 +/- 7.25 %).
Data set [15] concerns MCF7. The data set is described as follows: Induction of apoptosis in human MCF7 cells assessed as late apoptotic cells at IC50 concentration after 24 hrs using V-FITC and propidium iodide staining by flow cytometry (reference value: 1.11 +/- 0.24 %). Type of data set: functional.
The subject of data set [16] is MDA-MB-231. The data set is described as follows: Cell cycle arrest in human MDA-MB-231 cells assessed as accumulation at G0/G1 phase after 48 hrs using propidium iodide staining by flow cytometry (reference value: 42.06 +/- 0.01 %). Type of data set: functional.
Data set [17] concerns MDA-MB-231. Description: Cell cycle arrest in human MDA-MB-231 cells assessed as accumulation at S phase after 48 hrs using propidium iodide staining by flow cytometry (reference value: 26.35 +/- 0.03 %). It is filed as functional.
Data set [18] concerns MCF7. The data set is described as follows: Induction of apoptosis in human MCF7 cells assessed as early apoptotic cells at IC50 concentration after 48 hrs using V-FITC and propidium iodide staining by flow cytometry relative to control. Type of data set: functional.
The nature of data set [19]: Cytotoxicity against human MCF10A cells […] by SRB assay. Type of data set: cell-based. The note with it: MCF-10A.
The test system of data set [20] is MCF7. The data set is described as follows: Cell cycle arrest in human MCF7 cells assessed as accumulation at G0/G1 phase after 48 hrs using propidium iodide staining by flow cytometry (reference value: 89.88 +/- 1.73 %). Type of data set: functional.
The test system of data set [21] is MCF7. The data set is described as follows: Induction of apoptosis in human MCF7 cells assessed as early apoptotic cells at IC50 concentration after 24 hrs using V-FITC and propidium iodide staining by flow cytometry relative to control. It is filed as functional.
Data set [22] has as its system MCF7. The data set is described as follows: Induction of apoptosis in human MCF7 cells assessed as cell viability at IC50 concentration after 24 hrs using V-FITC and propidium iodide staining by flow cytometry (reference value: 90.42 +/- 0.63 %). Type of data set: functional.
For data set [23], the system named is Mus musculus. Description: Acute toxicity in BALB/c mouse assessed as mortality up to 50 mg/kg, po after 2 weeks. The note with it: in vivo, 336 h. Details: dose 50 mg/kg, route oral. Type of data set: organism-based. In a few lines:
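Female BALB/c mice, six weeks old (about 20 g), were dosed once by gavage at 0.05, 0.5, 5 and 50 mg/kg (n = 25) in 0.25 mL of 0.9% NaCl/DMSO. Controls received saline or DMSO alone. Body weight and signs of systemic toxicity (listlessness, weight loss) and local toxicity (alopecia, skin reaction, leg motility) were checked twice weekly over 2 weeks.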

Data set [24] concerns Mus musculus. Description: Acute toxicity in BALB/c mouse assessed as mortality up to 200 mg/kg, ip after 2 weeks. Type of data set: organism-based. Details: dose 200 mg/kg, route intraperitoneal. The note with it: in vivo, 336 h. The method, boiled down:
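Six-week-old female BALB/c mice (about 20 g) were given a single i.p. bolus at 50, 75, 100, 150 and 200 mg/kg (n = 25), dissolved in 0.25 mL of 0.9% NaCl/DMSO. Vehicle controls received saline or DMSO alone. Mice were weighed and scored twice weekly for 2 weeks for systemic toxicity (listlessness, weight loss) and local toxicity (alopecia, skin reaction, leg motility).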

Data on four compounds can be found in ChEMBL document CHEMBL1649390, “New (RS)-benzoxazepin-purines with antitumour activity: The chiral switch from (RS)-2,6-dichloro-9-[1-(p-nitrobenzenesulfonyl)-1,2,3,5-tetrahydro-4,1-benzoxazepin-3-yl]-9H-purine” (Eur J Med Chem, 2011).

The IC50 is the midpoint of a concentration-inhibition curve. The low end stands for higher potency, the high end for lower potency. A word on the viability: it is a read-out of living cells in per cent, often relative to untreated cells. On to `O=[N+]([O-])c1ccccc1S(=O)(=O)N1CC(n2cnc3c(I)nc(Cl)nc32)OCc2ccccc21` (racemic), for which the Activity in the data set with MCF7 [1] is 7.69%; in the data set on MCF7 [3] it was 9.53%; in data set [5], 66.69%; with MDA-MB-231 [6] it was 30.3%; in the data set with MCF7 [9], 8.08%; in data set [10], 11.34%. Further, the Activity was determined as 0.08% in the data set with MCF7 [11]; 6.38% in the data set on MCF7 [12]; 21.98% in [13]; 9.33% with MCF7 [15]; 40.38% in the data set on MDA-MB-231 [16]; 28.82% with MDA-MB-231 [17]. The Activity is recorded as 24.27% in the data set on MCF7 [18], 84.1% in the data set on MCF7 [20], 0% in the data set with MCF7 [21] and 92.22% with MCF7 [22]. In addition, the selectivity ratio came to 1.37 in data set [2] and 0.57 in [8]. The IC50 with MCF7 [4] amounted to 0.61 µM; in the data set on MDA-MB-231 [7], 0.256 µM; in data set [19] it was 0.351 µM. Moreover, the viability with MCF7 [14] was 58.32%.
As for `O=[N+]([O-])c1ccc(S(=O)(=O)N2C[C@@H](n3cnc4c(Cl)nc(Cl)nc43)OCc3ccccc32)cc1`, the Activity with MCF7 [1] is on record as 10.37%; in the data set with MCF7 [3], 7.88%; in data set [5], 64.22%; with MDA-MB-231 [6], 30.67%; in the data set with MCF7 [9], 1.84%; in [10], 10.76%. Also, the Activity in the data set on MCF7 [11] stood at 0.34%; in the data set with MCF7 [12], 3.1%; in data set [13], 25.02%; in the data set on MCF7 [15] it was 5.35%; with MDA-MB-231 [16], 39.97%; with MDA-MB-231 [17], 29.37%. Further, the Activity in the data set with MCF7 [18] worked out at 28.82%; in the data set on MCF7 [20] it was 89.02%; in the data set on MCF7 [21], 0.1%; in the data set with MCF7 [22], 89.36%. Moreover, the IC50 in the data set on MCF7 [4] came to 0.1 µM; in the data set on MDA-MB-231 [7], 0.11 µM. In addition, the viability in the data set on MCF7 [14] is 63.98%.
For the compound `O=[N+]([O-])c1ccc(S(=O)(=O)N2CC(n3cnc4c(Cl)nc(Cl)nc43)OCc3ccccc32)cc1` (racemic), the Activity entry with Mus musculus [23] is “Non-toxic”; in the data set with MCF7 [1], 4.93%; in the data set on MCF7 [3], 8.55%; in data set [5] it was 65.94%; with MDA-MB-231 [6], 25.4%; with MCF7 [9] it was 16.13%. The Activity is given as 11.92% in data set [10]; 0.23% in the data set with MCF7 [11]; 1.57% with MCF7 [12]; 22.14% in [13]; “Non-toxic” with Mus musculus [24]; 13.84% in the data set with MCF7 [15]. In addition, the Activity in the data set with MDA-MB-231 [16] was 45.4%; in the data set with MDA-MB-231 [17] it was 29.36%; with MCF7 [18], 23.38%; in the data set with MCF7 [20], 87.2%; in the data set with MCF7 [21], 0.66%; in the data set on MCF7 [22], 94.16%. For the same compound, the selectivity ratio amounted to 11 in [2] and 5.14 in data set [8]. Besides, the IC50 was found to be 0.355 µM with MCF7 [4], 0.166 µM in the data set on MDA-MB-231 [7] and 1.82 µM in data set [19]. The viability in the data set on MCF7 [14] came to 46.65%.
As for `O=[N+]([O-])c1ccc(S(=O)(=O)N2C[C@H](n3cnc4c(Cl)nc(Cl)nc43)OCc3ccccc32)cc1`, the Activity worked out at 10.23% with MCF7 [1]; 11.06% with MCF7 [3]; 65.33% in [5]; 46.24% in the data set with MDA-MB-231 [6]; 2.94% in the data set with MCF7 [9]; 12.68% in data set [10]. The Activity was determined as 0.51% in the data set on MCF7 [11]; 1.22% in the data set with MCF7 [12]; 22% in data set [13]; 10.51% in the data set on MCF7 [15]; 50.78% in the data set on MDA-MB-231 [16]; 2.98% in the data set on MDA-MB-231 [17]. The Activity was 41.99% in the data set with MCF7 [18], 87.22% in the data set with MCF7 [20], 0.68% in the data set with MCF7 [21] and 88.56% in the data set with MCF7 [22]. The IC50 came to 0.19 µM in the data set with MCF7 [4] and 0.11 µM with MDA-MB-231 [7]. For the same compound, the viability in the data set on MCF7 [14] is on record as 44.55%.
